Measurements from ChEMBL document CHEMBL2321697, “The effect of absolute configuration on activity, subtype selectivity (M3/M2) of 3α-acyloxy-6β-acetoxyltropane derivatives as muscarinic M3 receptor antagonists” (Bioorg Med Chem, 2013).

How the values were obtained:
[1] = target: Muscarinic receptor M2 and M3 (Rattus norvegicus) (UniProt P08483+P10980); assay: Selectivity ratio of Ki for muscarinic M2 receptor in Sprague-Dawley rat left atria to Ki for muscarinic M3 receptor in Sprague-Dawley rat submandibulary gland
[2] = target: Muscarinic acetylcholine receptor M3 (Rattus norvegicus, UniProt P08483); assay: Displacement of [3H]NMS from muscarinic M3 receptor in Sprague-Dawley rat submandibulary gland after 60 mins
Procedure, shortened: (§1)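 Membranes from male SD rat (220–250 g) left atria (M2) or submandibulary glands (M3). Tissue homogenised in ice-cold 0.32 M sucrose/50 mM Tris pH 7.4, then spun at 1000g and 20000g, all steps at 4 °C. Membranes (0.1 mg protein) incubated 60 min at 37 °C with 0.4 nM [3H]NMS plus increasing test concentrations. Filtration read-out. IC50 converted to Ki by Cheng–Prusoff, mean SEM.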

[3] = target: T1, Muscarinic acetylcholine receptor M2 (Rattus norvegicus, UniProt P10980); assay: Displacement of [3H]NMS from muscarinic M2 receptor in Sprague-Dawley rat left atria after 60 mins; procedure, shortened: as §1
T1 sequence (P10980 whole entry): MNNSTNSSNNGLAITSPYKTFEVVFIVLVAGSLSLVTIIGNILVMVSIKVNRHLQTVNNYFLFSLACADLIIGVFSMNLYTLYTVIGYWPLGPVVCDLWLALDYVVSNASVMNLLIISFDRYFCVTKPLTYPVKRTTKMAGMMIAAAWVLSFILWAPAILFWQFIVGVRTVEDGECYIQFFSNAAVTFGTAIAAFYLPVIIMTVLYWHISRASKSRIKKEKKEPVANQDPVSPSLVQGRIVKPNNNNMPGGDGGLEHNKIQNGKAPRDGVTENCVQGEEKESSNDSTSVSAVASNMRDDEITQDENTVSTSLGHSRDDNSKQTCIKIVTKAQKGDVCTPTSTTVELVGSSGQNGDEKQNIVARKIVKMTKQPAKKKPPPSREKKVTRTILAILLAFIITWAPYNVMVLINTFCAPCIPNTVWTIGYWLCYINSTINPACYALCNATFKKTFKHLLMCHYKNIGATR

Muscarinic receptor 2 = target: T2, Muscarinic receptor 2 (Cavia porcellus, UniProt Q8VH27); assay: Antagonist activity at muscarinic M2 receptor in guinea pig left atria assessed as inhibition of carbachol-induced […]; details: read-out: pA2 (converted)
T2 sequence (Q8VH27 whole entry): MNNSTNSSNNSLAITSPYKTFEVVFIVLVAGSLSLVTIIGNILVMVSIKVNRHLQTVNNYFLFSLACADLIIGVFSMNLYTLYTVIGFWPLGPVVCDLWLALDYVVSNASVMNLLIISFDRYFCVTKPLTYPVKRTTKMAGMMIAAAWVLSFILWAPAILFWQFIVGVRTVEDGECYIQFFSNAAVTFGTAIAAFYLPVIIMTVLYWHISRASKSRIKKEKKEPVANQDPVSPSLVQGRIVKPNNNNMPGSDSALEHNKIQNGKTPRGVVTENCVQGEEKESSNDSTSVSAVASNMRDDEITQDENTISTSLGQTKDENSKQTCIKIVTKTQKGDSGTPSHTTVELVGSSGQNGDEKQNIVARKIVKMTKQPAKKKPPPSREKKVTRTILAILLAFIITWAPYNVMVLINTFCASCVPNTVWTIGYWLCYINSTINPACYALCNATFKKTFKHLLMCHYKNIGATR
Procedure, shortened: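 Isolated left atria in Kreb's solution under 500 mg tension, stabilised 45 min, then electrically paced (2 Hz, 6 ms, 10 V square-wave submaximal pulses). Inotropic response recorded isometrically. Cumulative carbachol curves expressed as % of contraction before agonist. Antagonist tested at two or three concentrations. pA2 obtained by Schild analysis.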

[4] = target: Muscarinic acetylcholine receptor M3 (Cavia porcellus, UniProt Q8VH26); assay: Antagonist activity at muscarinic M3 receptor in guinea pig ilea assessed as inhibition of carbachol-induced contraction; details: read-out: pA2 (converted)
Procedure, shortened: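 Ileal strips (1.5 cm) in 10 ml baths of Kreb's solution under 1000 mg load, equilibrated 30 min with fluid changed every 15 min. Isotonic recording. Cumulative carbachol curve with roughly 3-fold steps, each added once the prior response was steady. Responses expressed as % of control maximum. Antagonist at three concentrations. pA2 by Schild analysis.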

Sequence of Muscarinic acetylcholine receptor M3 (Cavia porcellus, UniProt Q8VH26) (Q8VH26 whole entry): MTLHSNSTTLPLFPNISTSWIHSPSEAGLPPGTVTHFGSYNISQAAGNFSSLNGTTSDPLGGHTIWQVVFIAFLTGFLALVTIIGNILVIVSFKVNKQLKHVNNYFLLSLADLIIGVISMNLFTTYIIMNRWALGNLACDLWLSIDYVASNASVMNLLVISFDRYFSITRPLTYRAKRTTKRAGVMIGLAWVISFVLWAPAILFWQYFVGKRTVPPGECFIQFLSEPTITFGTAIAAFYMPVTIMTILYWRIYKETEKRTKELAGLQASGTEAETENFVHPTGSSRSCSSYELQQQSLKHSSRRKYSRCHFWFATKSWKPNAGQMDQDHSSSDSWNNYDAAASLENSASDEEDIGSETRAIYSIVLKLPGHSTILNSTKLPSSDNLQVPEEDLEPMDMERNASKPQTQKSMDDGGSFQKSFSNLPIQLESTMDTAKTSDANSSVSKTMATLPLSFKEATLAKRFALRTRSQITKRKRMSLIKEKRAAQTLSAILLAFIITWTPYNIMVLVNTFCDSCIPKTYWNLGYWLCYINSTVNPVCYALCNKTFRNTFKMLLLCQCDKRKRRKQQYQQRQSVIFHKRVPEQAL
Sequence of Muscarinic receptor M2 and M3 (Rattus norvegicus) (P08483 whole entry, looked up, one chain of several): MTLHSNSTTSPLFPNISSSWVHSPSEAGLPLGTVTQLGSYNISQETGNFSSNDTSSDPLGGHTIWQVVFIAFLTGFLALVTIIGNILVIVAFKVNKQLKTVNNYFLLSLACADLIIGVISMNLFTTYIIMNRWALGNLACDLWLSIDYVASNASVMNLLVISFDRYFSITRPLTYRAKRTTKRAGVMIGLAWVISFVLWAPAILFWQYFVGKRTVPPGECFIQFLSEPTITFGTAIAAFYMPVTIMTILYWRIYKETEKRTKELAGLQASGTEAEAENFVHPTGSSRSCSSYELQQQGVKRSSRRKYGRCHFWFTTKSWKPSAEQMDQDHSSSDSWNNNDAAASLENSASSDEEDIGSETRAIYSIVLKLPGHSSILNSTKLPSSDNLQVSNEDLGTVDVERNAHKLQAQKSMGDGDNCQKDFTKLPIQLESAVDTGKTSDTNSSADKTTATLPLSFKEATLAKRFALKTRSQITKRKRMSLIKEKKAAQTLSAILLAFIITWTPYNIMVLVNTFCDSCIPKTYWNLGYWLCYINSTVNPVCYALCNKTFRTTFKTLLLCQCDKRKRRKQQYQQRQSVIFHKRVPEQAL
Sequence of Muscarinic acetylcholine receptor M3 (Rattus norvegicus, UniProt P08483) (P08483 whole entry): as the sequence (P08483 whole entry, looked up, one chain of several) above

Compound | Ratio Ki [1] | Ki [2] | Ki [3] | Kb (Muscarinic receptor 2) | Kb [4]
CC(=O)O[C@@H]1C[C@@H]2C[C@H](OC(=O)Cc3ccccc3)C[C@@H]1N2C | 0.9 | 95 µM | 86 µM | – | –
CC(=O)O[C@@H]1C[C@@H]2C[C@H](OC(=O)c3ccccc3[N+](=O)[O-])C[C@@H]1N2C | 1.3 | 66 µM | 84 µM | – | –
CC(=O)O[C@@H]1C[C@@H]2C[C@H](OC(=O)c3ccccc3)C[C@@H]1N2C | 1.1 | 71 µM | 77 µM | – | –
CC(=O)O[C@H]1C[C@@H]2C[C@@H](OC(=O)c3ccccc3Cl)C[C@@H]1N2C | 6.3 | 1.4 µM | 8.8 µM | 631 nM | 275 nM
CC(=O)O[C@H]1C[C@@H]2C[C@@H](OC(=O)c3ccccc3)C[C@@H]1N2C | 4 | 2.7 µM | 10.7 µM | 1320 nM | 309 nM
CC(=O)O[C@@H]1C[C@@H]2C[C@H](OC(=O)c3ccccc3Cl)C[C@@H]1N2C | 1.1 | 83 µM | 95 µM | – | –
CC(=O)O[C@H]1C[C@@H]2C[C@@H](OC(=O)c3ccccc3[N+](=O)[O-])C[C@@H]1N2C | 2.6 | 3.7 µM | 9.8 µM | 851 nM | 389 nM
CC(=O)O[C@H]1C[C@@H]2C[C@@H](OC(=O)Cc3ccccc3)C[C@@H]1N2C | 13 | 0.92 µM | 12 µM | 1100 nM | 123 nM
